Here are results for 4 compounds from article PMC6214403 (Bioorganic & medicinal chemistry, 2018).

Series [1] can be described thus: Oxidation susceptibility / stability with rat liver microsomes by mass analysis. It is filed as in vitro ADME. The note with it: 37 °C. Put shortly:
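Test compound incubated with rat liver microsomes at 37 °C over a time course. Samples analysed by mass spectrometry, with extracted-ion chromatograms monitored for parent and oxidised species. Recovery calculated from the AUC of the extracted ion.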
(In general: Liver microsomes are vesicles of endoplasmic reticulum, rich in cytochrome P450 enzymes.)

For series [2] the following is noted: values determined in Sprague Dawley rat; cited from earlier work.
A further series deals with MYC (Homo sapiens, UniProt P01106). Briefly: Affinity for MYC. It is filed as binding.
Series [3] can be described thus: Mouse i.v. PK study of 5g. The settings on record: 5g versus 5a. It counts as in vivo, C57Bl6 mice.
Series [4] relates to CEF transfected with ATG-MYC. As to the kind of experiment: Focus assay: microtumor formation by ATG-MYC expressing vector in CEF. It counts as cell-based, chicken.

MYC, sequence (P01106 whole entry, species assumed): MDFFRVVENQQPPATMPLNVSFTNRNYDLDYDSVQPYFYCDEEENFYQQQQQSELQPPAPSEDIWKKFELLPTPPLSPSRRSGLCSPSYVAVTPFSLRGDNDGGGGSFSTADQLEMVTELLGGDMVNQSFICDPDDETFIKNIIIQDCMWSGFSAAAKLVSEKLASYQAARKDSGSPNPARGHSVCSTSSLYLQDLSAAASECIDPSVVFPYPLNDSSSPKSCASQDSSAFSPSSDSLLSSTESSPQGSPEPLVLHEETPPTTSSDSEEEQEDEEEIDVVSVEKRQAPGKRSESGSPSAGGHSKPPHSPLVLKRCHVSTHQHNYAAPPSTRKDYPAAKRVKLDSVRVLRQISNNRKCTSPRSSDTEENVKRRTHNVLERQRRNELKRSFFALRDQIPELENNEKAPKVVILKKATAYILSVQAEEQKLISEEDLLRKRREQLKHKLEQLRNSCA

For `NC(=O)c1ccc(-c2cc(-c3ccc([N+](=O)[O-])cc3)nc(-c3ccco3)c2)cc1` [5a], in series [1], the “fate of nitro group on incubation with rat liver microsomes” value is on record as “readily eliminated”. Further, the Half-life in series [2] is 1.6 h.

As for `NC(=O)c1ccc(-c2cc(-c3ccc(-c4nccs4)cc3)nc(-c3ccco3)c2)cc1` [5g], on MYC, the “ligand efficiency (LE)” value was 0.36. Besides, the “improvement in exposure (AUC) compared with 5a” value in series [3] was 30 fold.

For `c1coc(-c2cc(-c3nccs3)cc(-c3ccc(-c4nccs4)cc3)n2)c1` [5j], the “activity in the CEF assay” value in series [4] is given as “not found to have any activity”.

For the compound `CS(=O)(=O)NC(=O)c1ccc(-c2cc(-c3ccc(C#N)cc3)nc(-c3ccco3)c2)cc1` [5m], the “loss of potency compared to 5a” value in series [4] (CEF assay) turned out to be 10 fold.
